Experimental data gathered from unrelated publications.
Target: Serine/threonine-protein kinase NIM1 (NIM1K, Homo sapiens, UniProt Q8IY84)

SMILES | test | conditions | remaining binding
CN(C)c1nccc(-c2cnn3ncccc23)n1 | binding | 1 µM | 52%
O=C(NCCCN1CCOCC1)c1ccc(Nc2nccc(-c3cc4ccccc4s3)n2)cc1 | binding, competition with immobilised ligand | 1 µM | 86%
O=C(Nc1cccnn1)N1CCC(=Cc2cccc(Oc3ccc(C(F)(F)F)cn3)c2)CC1 | cell-free assay, competition with immobilised ligand | 1 µM | 100%
CNC(=O)[C@@H]1CC[C@@H](n2c(-c3ccc4cnccc4c3)nc3ccc(C(=O)NCc4cccc(C(N)=O)c4)cc32)C1 | binding, competition with immobilised ligand | 1 µM | 100%
CN(c1nccc(-c2cnn3ncccc23)n1)C1CC1 | binding | 1 µM | 100%
CC1=C(C#N)[C@@H](c2ccc3[nH]nc(C)c3c2)C(C#N)=C(c2ccc(Cl)cc2)N1 | cell-free assay, competition with immobilised ligand | 1 µM | 100%
CN(C)c1ncc(F)c(-c2cnn3ncccc23)n1 | binding | 1 µM | 69%
O=C(Nc1c[nH]nc1C(=O)NC1CCNCC1)c1cc(F)cc(F)c1 | binding, competition with immobilised ligand | 1 µM | 100%
O=C(c1ccc(Nc2nccc(-c3cc4ccccc4s3)n2)cc1)N1CCC(N2CCCC2)CC1 | binding, competition with immobilised ligand | 1 µM | 80%
COc1ccc2c(c1)O[C@H](c1ccc(OC)c(OC)c1)C[C@@H]2NC(=O)C1(c2ccc3c(c2)OC(F)(F)O3)CC1 | cell-free assay, competition with immobilised ligand | 1 µM | 84%
O=C(c1ccc(Nc2ncc(Cl)c(-c3cc4ccccc4s3)n2)cc1)N1CCC(N2CCCC2)CC1 | binding, competition with immobilised ligand | 1 µM | 20%
COc1ncc2cc3ccccc3nc2c1C#N | cell-free assay, competition with immobilised ligand | 5 µM | 89%
Cc1cc(-n2nc(Cc3cc(F)cc(C(F)(F)F)c3)nc2C)ccc1C(N)=O | cell-free assay, competition with immobilised ligand | 1 µM | 100%
CN(CCCC(F)(F)F)c1nccc(-c2cnn3ncccc23)n1 | binding | 1 µM | 100%
CCC(=O)N[C@H]1CC[C@@H](C(=O)N(C)c2ccc(-c3nc4ccccc4o3)cc2)C1 | cell-free assay, competition with immobilised ligand | 1 µM | 88%
COc1cnc(Nc2cccc(S(N)(=O)=O)c2)nc1N1CCN(c2ccccc2)C(=O)C1 | binding, competition with immobilised ligand | 1 µM | 87%
F[C@@H]1CCN(c2nccc(-c3cnn4ncccc34)n2)C1 | binding | 1 µM | 100%
c1cncc(-c2cccc(Nc3nccc(NC4CCCCC4)n3)c2)c1 | binding, competition with immobilised ligand | 10 µM | 88%
CC1CCCN1c1nccc(-c2cnn3ncccc23)n1 (stereo not shown) | binding | 1 µM | 95%
C[C@@H](c1ccc(-n2cnc3c(N)ncnc32)cc1)N1CCc2nn(C)c(Cc3ccccc3)c2C1=O | binding, competition with immobilised ligand | 0.1 µM | 67%
C[C@H]1CCN(c2nccc(-c3cnn4ncccc34)n2)C1 | binding | 1 µM | 82%
CS(=O)(=O)N1CCCC(NC(=O)[C@H](CCC2CCCCC2)NC(=O)c2ccc(CNC(=O)c3cnc4ccccn34)cc2)C1 (stereo partly shown) | cell-free assay, competition with immobilised ligand | 0.1 µM | 64%
